The Kd is a measure of binding affinity in units of concentration. Low readings indicate tighter binding, high ones weaker binding. By IC50 is commonly meant the concentration at which inhibition is half-maximal. The low end stands for inhibition by little substance, the high end for a need for much substance.

*1 amine or outer side, *2 acyl side, *3 side chain or, on linkers, in order; H or OH if unused. Where a SMILES comes first, the peptide text is derived from it. [ ]: non-standard residue; d: D form. The star is where a group is joined. X2 = O=C(c1cc(N=C=S)ccc1-c1c2ccc(=O)cc-2oc2cc(O)ccc12)*; Achc(cis-1,4) = O=C([C@H]1CC[C@@H](N[*:1])CC1)[*:2]; Achc(trans-4) = O=C([C@H]1CC[C@H](N[*:1])CC1)[*:2]; Azetidine3carboxylic = O=C(C1CN([*:1])C1)[*:2]; Phac(3-amino) = O=C(Cc1cccc(N[*:1])c1)[*:2]; X3 = C=CCCN([C@@H](CC(C)C)C(=O)[*:2])[*:1]; pY = N[C@@H](Cc1ccc(OP(=O)(O)O)cc1)C(=O)O; X1 = O=C(C1CN([*:3])CCN1[*:1])[*:2]; Trx = NC[C@H]1CC[C@H](C(=O)O)CC1; X6 = O=C([C@H](O)CCN[*:1])[*:2]; X4 = O=C(CC(O)CN[*:1])[*:2]; 4Amb = NCc1ccc(C(=O)O)cc1; 4Abz = Nc1ccc(C(=O)O)cc1; NH(but-3-enyl) = C=CCCN*; Inp = O=C(O)C1CCNCC1

One experiment deals with T1, SHC-transforming protein 1 (Homo sapiens, UniProt P29353).
T1 sequence (P29353 whole entry): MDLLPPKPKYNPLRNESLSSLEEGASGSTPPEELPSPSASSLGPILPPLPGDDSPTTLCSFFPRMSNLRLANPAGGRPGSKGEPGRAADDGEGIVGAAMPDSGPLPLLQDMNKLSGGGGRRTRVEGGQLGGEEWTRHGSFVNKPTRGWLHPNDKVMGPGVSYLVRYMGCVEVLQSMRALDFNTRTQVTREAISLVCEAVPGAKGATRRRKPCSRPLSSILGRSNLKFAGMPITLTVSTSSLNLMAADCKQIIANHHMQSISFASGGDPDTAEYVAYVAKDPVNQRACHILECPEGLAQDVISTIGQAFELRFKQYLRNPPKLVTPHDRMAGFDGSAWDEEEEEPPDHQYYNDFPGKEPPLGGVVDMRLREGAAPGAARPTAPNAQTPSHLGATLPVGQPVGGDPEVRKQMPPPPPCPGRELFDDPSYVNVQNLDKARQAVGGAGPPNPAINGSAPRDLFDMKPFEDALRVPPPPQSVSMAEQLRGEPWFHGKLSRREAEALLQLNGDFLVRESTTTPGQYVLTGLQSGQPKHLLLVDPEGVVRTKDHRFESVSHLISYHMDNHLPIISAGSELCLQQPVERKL
The experiment can be described thus: Binding affinity to Shc Src homology 2 domain by fluorescence anisotropy. The procedure, abridged:
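Direct binding: 5 nM N-terminal fluorescein-labelled peptide in 10 mM HEPES, 150 mM NaCl pH 7.5 with 10% (v/v) DMSO; Shc SH2 protein serially diluted from 100 μM. Excitation 485 nm, parallel and perpendicular emission at 535 nm. Kd from fitting anisotropy versus protein concentration to a single-site binding model.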
As for `CC(C)C[C@H](NC(=O)CNC(=O)[C@H](CCC(N)=O)NC(=O)[C@H](Cc1ccc(OP(=O)(O)O)cc1)NC(=O)C1CN(C(=O)c2cc(N=C=S)ccc2-c2c3ccc(=O)cc-3oc3cc(O)ccc23)C1)C(=O)N[C@@H](CO)C(N)=O` [4-((2S,5S,11S,14S)-1-amino-11-(3-amino-3-oxopropyl)-14-(1-(2-(6-hydroxy-3-oxo-3H-xanthen-9-yl)-5-isothiocyanatobenzoyl)azetidine-3-carboxamido)-2-(hydroxymethyl)-5-isobutyl-1,4,7,10,13-pentaoxo-3,6,9,12-tetraazapentadecan-15-yl)phenyl dihydrogen phosphate] (X2-[Azetidine3carboxylic][pY]QGLS-NH2), binding was characterised by a dissociation constant (Kd) of 5.3 µM.

The compound `CC(C)C[C@H](NC(=O)CNC(=O)[C@H](CCC(N)=O)NC(=O)[C@H](Cc1ccc(OP(=O)(O)O)cc1)NC(=O)C1CCN(C(=O)c2cc(N=C=S)ccc2-c2c3ccc(=O)cc-3oc3cc(O)ccc23)CC1)C(=O)N[C@@H](CO)C(N)=O` [4-((2S,5S,11S,14S)-1-amino-11-(3-amino-3-oxopropyl)-14-(1-(2-(6-hydroxy-3-oxo-3H-xanthen-9-yl)-5-isothiocyanatobenzoyl)piperidine-4-carboxamido)-2-(hydroxymethyl)-5-isobutyl-1,4,7,10,13-pentaoxo-3,6,9,12-tetraazapentadecan-15-yl)phenyl dihydrogen phosphate] ({X2-Inp}-[pY]QGLS-NH2) showed a Kd of 14.2 µM.

Turning to `CC(C)C[C@H](NC(=O)CNC(=O)[C@H](CCC(N)=O)NC(=O)[C@H](Cc1ccc(OP(=O)(O)O)cc1)NC(=O)Cc1cccc(NC(=O)c2cc(N=C=S)ccc2-c2c3ccc(=O)cc-3oc3cc(O)ccc23)c1)C(=O)N[C@@H](CO)C(N)=O` [4-((2S,5S,11S,14S)-1-amino-11-(3-amino-3-oxopropyl)-14-(2-(3-(2-(6-hydroxy-3-oxo-3H-xanthen-9-yl)-5-isothiocyanatobenzamido)phenyl)acetamido)-2-(hydroxymethyl)-5-isobutyl-1,4,7,10,13-pentaoxo-3,6,9,12-tetraazapentadecan-15-yl)phenyl dihydrogen phosphate] (X2-[Phac(3-amino)][pY]QGLS-NH2), the Kd came out at 0.77 µM.

For `CC(C)C[C@H](NC(=O)CNC(=O)[C@H](CCC(N)=O)NC(=O)[C@H](Cc1ccc(OP(=O)(O)O)cc1)NC(=O)CC(O)CNC(=O)c1cc(N=C=S)ccc1-c1c2ccc(=O)cc-2oc2cc(O)ccc12)C(=O)N[C@@H](CO)C(N)=O` (stereo partly drawn) [4-((2S,5S,11S,14S)-1-amino-11-(3-amino-3-oxopropyl)-14-(3-hydroxy-4-(2-(6-hydroxy-3-oxo-3H-xanthen-9-yl)-5-isothiocyanatobenzamido)butanamido)-2-(hydroxymethyl)-5-isobutyl-1,4,7,10,13-pentaoxo-3,6,9,12-tetraazapentadecan-15-yl)phenyl dihydrogen phosphate] (X2-[X4][pY]QGLS-NH2), the Kd turned out to be 8.6 µM.

The compound `CC(C)C[C@H](NC(=O)CNC(=O)[C@H](CCC(N)=O)NC(=O)[C@H](Cc1ccc(OP(=O)(O)O)cc1)NC(=O)c1ccc(NC(=O)c2cc(N=C=S)ccc2-c2c3ccc(=O)cc-3oc3cc(O)ccc23)cc1)C(=O)N[C@@H](CO)C(N)=O` [4-((2S,5S,11S,14S)-1-amino-11-(3-amino-3-oxopropyl)-14-(4-(2-(6-hydroxy-3-oxo-3H-xanthen-9-yl)-5-isothiocyanatobenzamido)benzamido)-2-(hydroxymethyl)-5-isobutyl-1,4,7,10,13-pentaoxo-3,6,9,12-tetraazapentadecan-15-yl)phenyl dihydrogen phosphate] ({X2-4Abz}-[pY]QGLS-NH2) displayed a dissociation constant (Kd) of 23.9 µM.

`CC(C)C[C@H](NC(=O)CNC(=O)[C@H](CCC(N)=O)NC(=O)[C@H](Cc1ccc(OP(=O)(O)O)cc1)NC(=O)C1CN(C(=O)c2cc(N=C=S)ccc2-c2c3ccc(=O)cc-3oc3cc(O)ccc23)CCN1)C(=O)N[C@@H](CO)C(N)=O` (stereo partly drawn) [4-((2S,5S,11S,14S)-1-amino-11-(3-amino-3-oxopropyl)-14-(4-(2-(6-hydroxy-3-oxo-3H-xanthen-9-yl)-5-isothiocyanatobenzoyl)piperazine-2-carboxamido)-2-(hydroxymethyl)-5-isobutyl-1,4,7,10,13-pentaoxo-3,6,9,12-tetraazapentadecan-15-yl)phenyl dihydrogen phosphate] (H-[X1](X2)[pY]QGLS-NH2) came in with a Kd of 9.5 µM.

Turning to `CC(C)C[C@H](NC(=O)CNC(=O)[C@H](CCC(N)=O)NC(=O)[C@H](Cc1ccc(OP(=O)(O)O)cc1)NC(=O)c1ccc(CNC(=O)c2cc(N=C=S)ccc2-c2c3ccc(=O)cc-3oc3cc(O)ccc23)cc1)C(=O)N[C@@H](CO)C(N)=O` [4-((2S,5S,11S,14S)-1-amino-11-(3-amino-3-oxopropyl)-14-(4-((2-(6-hydroxy-3-oxo-3H-xanthen-9-yl)-5-isothiocyanatobenzamido)methyl)benzamido)-2-(hydroxymethyl)-5-isobutyl-1,4,7,10,13-pentaoxo-3,6,9,12-tetraazapentadecan-15-yl)phenyl dihydrogen phosphate] ({X2-4Amb}-[pY]QGLS-NH2), the equilibrium dissociation constant (Kd) was determined as 12.3 µM.

Compound `CC(C)C[C@H](NC(=O)CNC(=O)[C@H](CCC(N)=O)NC(=O)[C@H](Cc1ccc(OP(=O)(O)O)cc1)NC(=O)[C@H](O)CCNC(=O)c1cc(N=C=S)ccc1-c1c2ccc(=O)cc-2oc2cc(O)ccc12)C(=O)N[C@@H](CO)C(N)=O` [4-((2S,5S,11S,14S)-1-amino-11-(3-amino-3-oxopropyl)-14-((R)-2-hydroxy-4-(2-(6-hydroxy-3-oxo-3H-xanthen-9-yl)-5-isothiocyanatobenzamido)butanamido)-2-(hydroxymethyl)-5-isobutyl-1,4,7,10,13-pentaoxo-3,6,9,12-tetraazapentadecan-15-yl)phenyl dihydrogen phosphate] (X2-[X6][pY]QGLS-NH2) gave a dissociation constant Kd of 9 µM.

The compound `CC(C)C[C@H](NC(=O)CNC(=O)[C@H](CCC(N)=O)NC(=O)[C@H](Cc1ccc(OP(=O)(O)O)cc1)NC(=O)[C@H]1CC[C@@H](NC(=O)c2cc(N=C=S)ccc2-c2c3ccc(=O)cc-3oc3cc(O)ccc23)CC1)C(=O)N[C@@H](CO)C(N)=O` [cis-4-((2S,5S,11S,14S)-1-amino-11-(3-amino-3-oxopropyl)-14-(4-(2-(6-hydroxy-3-oxo-3H-xanthen-9-yl)-5-isothiocyanatobenzamido)cyclohexanecarboxamido)-2-(hydroxymethyl)-5-isobutyl-1,4,7,10,13-pentaoxo-3,6,9,12-tetraazapentadecan-15-yl)phenyl dihydrogen phosphate] (X2-[Achc(cis-1,4)][pY]QGLS-NH2) registered a Kd of 0.5 µM.

The compound `CC(C)C[C@H](NC(=O)CNC(=O)[C@H](CCC(N)=O)NC(=O)[C@H](Cc1ccc(OP(=O)(O)O)cc1)NC(=O)[C@H]1CC[C@H](NC(=O)c2cc(N=C=S)ccc2-c2c3ccc(=O)cc-3oc3cc(O)ccc23)CC1)C(=O)N[C@@H](CO)C(N)=O` [trans-4-((2S,5S,11S,14S)-1-amino-11-(3-amino-3-oxopropyl)-14-(4-(2-(6-hydroxy-3-oxo-3H-xanthen-9-yl)-5-isothiocyanatobenzamido)cyclohexanecarboxamido)-2-(hydroxymethyl)-5-isobutyl-1,4,7,10,13-pentaoxo-3,6,9,12-tetraazapentadecan-15-yl)phenyl dihydrogen phosphate] (X2-[Achc(trans-4)][pY]QGLS-NH2) came in with an equilibrium dissociation constant (Kd) of 25.4 µM. Compared with the last compound, the Kd is about 51-fold higher.

Compound `CC(C)C[C@H](NC(=O)CNC(=O)[C@H](CCC(N)=O)NC(=O)[C@H](Cc1ccc(OP(=O)(O)O)cc1)NC(=O)[C@H]1CC[C@H](CNC(=O)c2cc(N=C=S)ccc2-c2c3ccc(=O)cc-3oc3cc(O)ccc23)CC1)C(=O)N[C@@H](CO)C(N)=O` [trans-4-((2S,5S,11S,14S)-1-amino-11-(3-amino-3-oxopropyl)-14-(4-((2-(6-hydroxy-3-oxo-3H-xanthen-9-yl)-5-isothiocyanatobenzamido)methyl)cyclohexanecarboxamido)-2-(hydroxymethyl)-5-isobutyl-1,4,7,10,13-pentaoxo-3,6,9,12-tetraazapentadecan-15-yl)phenyl dihydrogen phosphate] ({X2-Trx}-[pY]QGLS-NH2) yielded a Kd of 18 µM.

A further experiment deals with T1, SHC-transforming protein 1. The experiment can be described thus: Displacement of FITC-tagged NH-(CH2)4-CO-phospho-tyrosine-glutamine-glycine-leucine-serine-amide from Shc Src homology 2 domain by fluorescence anisotropy competition assay. The procedure, abridged: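 Competition: preformed complex of 2 μM Shc SH2 protein with 10 nM FITC-labelled reference peptide in HEPES/NaCl pH 7.5 buffer, 10% DMSO; unlabelled peptides serially diluted from 500 μM. Anisotropy read at 485/535 nm. Fractional binding fitted with an order-3 spline with three knots; IC50 taken where the spline reaches one half.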
On the technique in general: Fluorescence polarisation rises when a labelled molecule tumbles more slowly, as on binding a larger partner.
In turn, `C=CCCNC(=O)[C@H](CC(C)C)N(CCC=C)C(=O)CNC(=O)[C@H](CCC(N)=O)NC(=O)[C@H](Cc1ccc(OP(=O)(O)O)cc1)NC(C)=O` [4-((2S,5S,11S)-2-acetamido-5-(3-amino-3-oxopropyl)-10-(but-3-enyl)-11-isobutyl-3,6,9,12-tetraoxo-4,7,10,13-tetraazaheptadec-16-enyl)phenyl dihydrogen phosphate] came in with a concentration for half-maximal inhibition (IC50) of 84 µM.

Compound `C=CCCNC(=O)[C@H](CO)NC(=O)[C@H](CC(C)C)N(CCC=C)C(=O)CNC(=O)[C@H](CCC(N)=O)NC(=O)[C@H](Cc1ccc(OP(=O)(O)O)cc1)NC(C)=O` [4-((2S,5S,11S,14S)-2-acetamido-5-(3-amino-3-oxopropyl)-10-(but-3-enyl)-14-(hydroxymethyl)-11-isobutyl-3,6,9,12,15-pentaoxo-4,7,10,13,16-pentaazaicos-19-enyl)phenyl dihydrogen phosphate] (Ac-[pY]QG[X3]S-{NH(but-3-enyl)}) yielded a half-inhibitory concentration (IC50) of 89 µM.
